# Source: ChEMBL document CHEMBL4261642, “Design, synthesis, and ex vivo evaluation of a selective inhibitor for retinaldehyde dehydrogenase enzymes” (Bioorg Med Chem, 2018)
# Key:
# [1] = Inhibition of N-terminal His6-tagged recombinant chick RALDH3 expressed in Escherichia coli BL21(DE3) cells using RAL as substrate preincubated for 20 mins followed by substrate addition and measured after 30 mins in presence of NADH by fluorescence assay; parameters: species or system Gallus gallus
# Procedure, shortened: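 Purified His-tagged recombinant enzyme in dialysis buffer with 2 mM DTT. Amounts were chick RALDH1 2 μg (0.358 μM), chick RALDH2 0.5 μg (0.091 μM), chick RALDH3 2 μg (0.355 μM) and human RALDH2 1 μg (0.176 μM). Enzyme pre-incubated 20 min at 37°C with 0–10 μM inhibitor in DMSO. Reaction started with final 4 mM NAD+ in pyrophosphate pH 8.2 buffer plus 250 μM retinaldehyde, 30 min at 37°C. NADH read fluorimetrically (Ex/Em 540/590) against a standard curve. Triplicates, 3–5 experiments.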
# Retinal dehydrogenase 2 = target: T1, Retinal dehydrogenase 2 (Gallus gallus, UniProt O93344); experiment: Inhibition of RALDH2 in living intact choroid isolated from 4 day recovering chick eyes assessed as inhibition of ATRA synthesis after 24 hrs in presence of […]
# T1 sequence (O93344 whole entry): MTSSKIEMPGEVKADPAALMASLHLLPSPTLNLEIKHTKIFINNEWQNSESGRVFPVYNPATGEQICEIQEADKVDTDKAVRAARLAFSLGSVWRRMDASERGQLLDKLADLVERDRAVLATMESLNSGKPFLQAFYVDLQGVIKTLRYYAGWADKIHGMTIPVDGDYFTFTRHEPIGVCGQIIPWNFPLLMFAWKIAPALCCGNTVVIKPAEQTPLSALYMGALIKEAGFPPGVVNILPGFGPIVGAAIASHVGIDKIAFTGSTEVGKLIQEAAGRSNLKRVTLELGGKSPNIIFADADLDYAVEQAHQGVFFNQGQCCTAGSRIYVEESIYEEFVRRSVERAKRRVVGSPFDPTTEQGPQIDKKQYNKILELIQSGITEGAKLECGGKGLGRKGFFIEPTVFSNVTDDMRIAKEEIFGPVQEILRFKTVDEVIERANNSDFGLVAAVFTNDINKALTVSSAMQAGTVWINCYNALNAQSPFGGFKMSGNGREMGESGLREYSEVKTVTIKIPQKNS
structure (smiles),measurement,setting,value
CC1=C(/C=C/C(C)=C/C=C/C(C)=C/C(=O)C(Cl)Cl)C(C)(C)CCC1,IC50,[1],161 nM
same,EC50,Retinal dehydrogenase 2,120 nM
